Data taken from ChEMBL document CHEMBL4229555, “Design, synthesis and structure-activity relationship study of novel naphthoindolizine and indolizinoquinoline-5,12-dione derivatives as IDO1 inhibitors” (Bioorg Med Chem, 2018).

Assays:
[1] = target: T1, Indoleamine 2,3-dioxygenase 1 (Homo sapiens, UniProt P14902); assay: Inhibition of IDO1 (unknown origin) assessed as reduction in N'-formlylkynurenine formation at 1 uM using D-Tryptophan as substrate in presence of ascorbate and methylene blue relative to control
Target sequence in this assay (P14902 whole entry, looked up): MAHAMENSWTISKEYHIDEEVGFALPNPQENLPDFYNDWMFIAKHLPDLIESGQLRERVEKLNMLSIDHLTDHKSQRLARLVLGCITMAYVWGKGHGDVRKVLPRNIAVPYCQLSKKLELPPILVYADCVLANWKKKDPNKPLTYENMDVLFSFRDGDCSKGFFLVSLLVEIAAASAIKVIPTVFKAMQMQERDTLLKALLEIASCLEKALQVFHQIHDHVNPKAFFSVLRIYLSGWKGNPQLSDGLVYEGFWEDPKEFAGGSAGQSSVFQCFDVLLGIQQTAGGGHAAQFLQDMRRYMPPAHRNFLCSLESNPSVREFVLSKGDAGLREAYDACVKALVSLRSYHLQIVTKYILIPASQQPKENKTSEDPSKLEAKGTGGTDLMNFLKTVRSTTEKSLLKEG

[2] = target: T1, Indoleamine 2,3-dioxygenase 1; assay: Inhibition of IDO1 (unknown origin) assessed as reduction in N'-formlylkynurenine formation using D-Tryptophan as substrate in presence of ascorbate and methylene blue; conditions: in the assay text read “ascorbate” for “aspartate”
Procedure, shortened: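 Room-temperature reaction: 20 nM IDO, 2 mM D-Trp, 20 mM ascorbate, 3.5 μM methylene blue, 0.2 mg/mL catalase in 50 mM potassium phosphate pH 6.5. Initial rates tracked continuously by absorbance rise at 321 nm (N'-formylkynurenine); IC50 by nonlinear regression, normalized dose-response fit.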
Target sequence in this assay (P14902 whole entry): as the sequence (P14902 whole entry, looked up) above

[3] = target: T1, Indoleamine 2,3-dioxygenase 1; assay: Inhibition of IFN-gamma-stimulated IDO1 in human HeLa cells after 24 hrs by Ehrlich's reagent based assay; type: cell-based
Procedure, shortened: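 HeLa cells (40,000/well) adhered 24 h, stimulated with 100 ng/mL human recombinant IFN-γ for 24 h, then given inhibitor in DMSO from 10 μM top dose, 3-fold dilutions to 0.1 μM, for 24 h. Stopped with 30% TCA, 30 min at 50 °C, centrifuged; supernatant mixed with Ehrlich reagent 10 min at room temperature, absorbance at 490 nm.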
Target sequence in this assay (P14902 whole entry): as the sequence (P14902 whole entry, looked up) above

[4] = target: T1, Indoleamine 2,3-dioxygenase 1; assay: Inhibition of IFN-gamma-stimulated IDO1 in human HeLa cells at 1 uM after 24 hrs by Ehrlich's reagent based assay relative to control; type: cell-based
Procedure, shortened: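 IFN-γ (100 ng/mL, 24 h) induction of IDO1 in HeLa cells plated at 40,000/well after 24 h adherence; inhibitor in DMSO, 24 h incubation. Reaction ended with 30% TCA, heated 30 min at 50 °C, centrifuged, supernatant reacted with Ehrlich reagent 10 min at room temperature; read at 490 nm.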
Target sequence in this assay (P14902 whole entry, looked up): as above

[5] = target: T2, Tryptophan 2,3-dioxygenase (Homo sapiens, UniProt P48775); assay: Inhibition of recombinant TDO (unknown origin) assessed as reduction in N-formylkynurenine formation using L-Tryptophan as substrate after 75 mins by UV absorption method
Procedure, shortened: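 Recombinant TDO reaction at room temperature in TDO assay buffer with 200 μM L-tryptophan and inhibitor, incubated 75 min; N-formylkynurenine measured by UV absorbance at 321 nm. Blank used buffer in place of enzyme. IC50 from nonlinear regression with normalized dose-response fit.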
Target sequence in this assay (P48775 whole entry): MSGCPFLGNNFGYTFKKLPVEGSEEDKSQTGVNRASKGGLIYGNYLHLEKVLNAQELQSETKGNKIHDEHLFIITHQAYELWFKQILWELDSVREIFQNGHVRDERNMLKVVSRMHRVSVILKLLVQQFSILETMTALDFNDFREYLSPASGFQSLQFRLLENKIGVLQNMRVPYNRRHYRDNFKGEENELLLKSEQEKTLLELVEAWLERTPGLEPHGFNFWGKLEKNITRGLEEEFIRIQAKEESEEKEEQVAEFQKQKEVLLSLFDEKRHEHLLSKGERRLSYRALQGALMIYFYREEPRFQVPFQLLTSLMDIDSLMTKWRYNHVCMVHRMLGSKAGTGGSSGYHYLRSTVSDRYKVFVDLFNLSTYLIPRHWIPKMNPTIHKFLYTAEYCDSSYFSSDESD

HeLa = assay: Cytotoxicity against human HeLa cells after 48 hrs by MTT assay; type: functional, cell-based
Procedure, shortened: (§1)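 Cells seeded at 3-4 × 10^3 per well and incubated overnight, then exposed to compounds added from 10 mM DMSO stock for 48 h; 1% DMSO as negative control.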

HEK-293T = assay: Cytotoxicity against HEK293T cells after 48 hrs by MTT assay; type: cell-based; conditions: Homo sapiens
Procedure, shortened: as §1

[6] = target: T2, Tryptophan 2,3-dioxygenase; assay: Inhibition of recombinant TDO (unknown origin) assessed as reduction in N-formylkynurenine formation at 10 uM using L-Tryptophan as substrate after 75 mins by UV absorption method relative to control
Procedure, shortened: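 Room-temperature UV assay: recombinant TDO with 200 μM L-tryptophan in TDO assay buffer plus inhibitor, 75 min incubation, then absorbance at 321 nm for N-formylkynurenine. Buffer substituted for TDO as blank.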
Target sequence in this assay (P48775 whole entry, looked up): as the sequence (P48775 whole entry) above

MCF7 = assay: Cytotoxicity against human MCF7 cells after 48 hrs by MTT assay; type: functional, cell-based; conditions: MCF7, 48 h
Procedure, shortened: as §1

| inhibition [1] [%] | IC50 [2] [nM] | inhibition [4] [%] | Compound | further results |
| --- | --- | --- | --- | --- |
| 29.5 | – | – | O=C1c2cccnc2C(=O)c2c1c(C(=O)Nc1cccc(Cl)c1)c1ccccn21 | – |
| 58 | 1190 | – | O=C1c2ncccc2C(=O)c2c1c(C(=O)O)c1ccccn21 | – |
| 74 | 427 | – | Cc1ccccc1NC(=O)c1c2c(n3ccccc13)C(=O)c1ncccc1C2=O | IC50 [5]: > 100000 nM |
| 77 | 87 | 12 | COC(=O)c1c2c(n3ccccc13)C(=O)c1cccc(O)c1C2=O | – |
| 61 | 714 | – | O=C1c2ccccc2C(=O)c2c1c(C(=O)O)c1ccccn21 | – |
| 60 | – | – | O=C1c2c(O)cccc2C(=O)c2c1c(C(=O)O)c1ccccn21 | – |
| 35 | – | – | CCOC(=O)c1c2c(n3ccccc13)C(=O)c1ncccc1C2=O | – |
| 22 | – | – | O=C1c2ccccc2C(=O)c2c1c(C(=O)NCCO)c1ccccn21 | – |
| 29 | – | – | CN(C)CCNC(=O)c1c2c(n3ccccc13)C(=O)c1cccc(O)c1C2=O | – |
| 27 | – | – | CN(C)CCNC(=O)c1c2c(n3ccccc13)C(=O)c1ccccc1C2=O | – |
| 65 | 438 | – | COC(=O)c1c2c(n3ccccc13)C(=O)c1ncccc1C2=O | – |
| 69 | 448 | – | COC(=O)c1c2c(n3ccccc13)C(=O)c1cccnc1C2=O | – |
| 13 | – | – | CC(C)OC(=O)c1c2c(n3ccccc13)C(=O)c1ccccc1C2=O | – |
| 24 | – | – | CN(C)CCCNC(=O)c1c2c(n3ccccc13)C(=O)c1ccccc1C2=O | – |
| 68 | 332 | – | CCOC(=O)c1c2c(n3ccccc13)C(=O)c1ccccc1C2=O | – |
| 70 | 288 | – | O=C1c2cccnc2C(=O)c2c1c(C(=O)O)c1ccccn21 | inhibition [6]: 28% |
| 74.5 | 23 | 22 | NC(=S)NNC(=O)c1c2c(n3ccccc13)C(=O)c1ncccc1C2=O | IC50 (HeLa): > 20000 nM; IC50 (MCF7): > 20000 nM; IC50 [5]: 1200 nM; IC50 (HEK-293T): > 20000 nM |
| 62 | 119 | 25 | O=C1c2ncccc2C(=O)c2c1c(C(=O)Nc1ccccc1)c1ccccn21 | IC50 [5]: > 100000 nM |
| 77 | 156 | 24 | COC(=O)c1c2c(n3ccccc13)C(=O)c1ccccc1C2=O | inhibition [6]: 40% |
| 15 | – | – | O=C1c2ccccc2C(=O)c2c1c(C(=O)NCCCO)c1ccccn21 | – |
| 68 | 361 | – | O=C1c2cccnc2C(=O)c2c1c(C(=O)Nc1ccccc1)c1ccccn21 | IC50 [5]: 7300 nM |
| 61 | 977 | – | CCOC(=O)c1c2c(n3ccccc13)C(=O)c1cccnc1C2=O | inhibition [6]: 14% |
| 64 | 134 | 38 | Cc1ccccc1NC(=O)c1c2c(n3ccccc13)C(=O)c1cccnc1C2=O | IC50 [3]: 2660 nM; IC50 [5]: > 100000 nM |

Further lines, the compound ahead of its results:

| Compound | inhibition [1] [%] | IC50 [2] [nM] | inhibition [4] [%] | further results |
| --- | --- | --- | --- | --- |
| CSc1ccn2c3c(c(C(=O)NCCN(C)C)c2c1)C(=O)c1cccnc1C3=O | 72.5 | 50 | 42 | IC50 [3]: 1080 nM |
| O=C1c2cccnc2C(=O)c2c1c(C(=O)O)c1cc(I)ccn21 | 67 | 117 | 12 | – |
| O=C1c2ncccc2C(=O)c2c1c(Cc1ccccc1)c1ccccn21 | 56 | – | – | – |
| NS(=O)(=O)NCCNC1=NON/C1=C(/NO)Nc1ccc(F)c(Br)c1 | – | 73 | 96 | IC50 [3]: 7 nM |
| Cc1ccn2c3c(c(C(=O)O)c2c1)C(=O)c1cccnc1C3=O | 70 | 394 | – | – |
| O=C1c2cccnc2C(=O)c2c1c(Cc1ccccc1)c1ccccn21 | 34 | – | – | – |
| O=C(O)c1cccc(NC(=O)c2c3c(n4ccccc24)C(=O)c2cccnc2C3=O)c1 | 71.5 | 390 | – | IC50 [5]: > 100000 nM |
| COc1cccc2c1C(=O)c1c(O)c3c(c(O)c1C2=O)C[C@@](O)(C(=O)CO)C[C@@H]3O[C@H]1C[C@H](N)[C@H](O)[C@H](C)O1 [DOXORUBICIN] | – | – | – | IC50 (HeLa): 660 nM; IC50 (HEK-293T): 1130 nM |
| CN(C)CCNC(=O)c1c2c(n3ccccc13)C(=O)c1cccnc1C2=O | 77 | 188 | 81 | inhibition [6]: 88%; IC50 [3]: 1240 nM; IC50 [5]: 7150 nM |
| CN(C)CCNC(=O)c1c2c(n3ccccc13)C(=O)c1ncccc1C2=O | 78 | 127 | 43 | inhibition [6]: 91%; IC50 [3]: 738 nM; IC50 [5]: 3350 nM |
| COc1ccn2c3c(c(C(=O)O)c2c1)C(=O)c1ncccc1C3=O | 47 | – | – | – |
| O=C(O)c1cccc(NC(=O)c2c3c(n4ccccc24)C(=O)c2ncccc2C3=O)c1 | 74.5 | 148 | 9 | IC50 [5]: 41600 nM |
| CSc1ccn2c3c(c(C(=O)NCCN(C)C)c2c1)C(=O)c1ncccc1C3=O | 80.5 | 39 | 77 | IC50 [3]: 372 nM |
| COc1ccn2c3c(c(C(=O)O)c2c1)C(=O)c1cccnc1C3=O | 69 | 299 | – | – |
| O=C1c2ncccc2C(=O)c2c1c(C(=O)Nc1cccc(Cl)c1)c1ccccn21 | 34 | – | – | – |
| O=C1c2ncccc2C(=O)c2c1c(C(=O)O)c1cc(I)ccn21 | 67 | 420 | – | – |
| Cc1ccn2c3c(c(C(=O)O)c2c1)C(=O)c1ncccc1C3=O | 54 | – | – | – |
